Screens deposited in PubChem by Johns Hopkins Ion Channel Center.
RGS4 block = RGS4 inhibitors, primary screen, cell-based, HEK293 M3R inducible RGS4, calcium flux; AID 463165, 2010; B-score at 10 µM; Regulator of G-protein signaling 4 (Homo sapiens), P49798; hit rate 0.45% among 310,000; Fluo-4 calcium flux; stronger effect = higher value; triggered by carbachol at its EC20;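 active = B-score, a plate-corrected calcium signal, over three deviations above library mean, with baseline fluorescence within five deviations of library mean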;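 also: RGS4 expression induced by doxycycline in cells with stable M3 receptor; B-score is computed from the integrated fluorescence ratio over baseline after carbachol; higher B-score means a larger calcium signal and so more RGS4 inhibition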
Target sequence (P49798 whole entry, looked up): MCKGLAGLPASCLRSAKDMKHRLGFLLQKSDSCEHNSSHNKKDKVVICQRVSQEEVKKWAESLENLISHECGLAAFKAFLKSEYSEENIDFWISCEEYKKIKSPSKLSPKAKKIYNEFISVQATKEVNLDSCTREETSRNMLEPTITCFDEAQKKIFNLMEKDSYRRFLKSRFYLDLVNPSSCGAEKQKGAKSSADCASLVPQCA
MrgX1 PAM = positive allosteric modulators of MrgX1, primary screen, HEK293 cells, Fluo-4 calcium flux; B-score at 10 µM; AID 588675, 2011; Mas-related G-protein coupled receptor member X1 (Homo sapiens), Q96LB2; hit rate 0.63% among 310,000; FDSS; stronger effect = higher value;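 active = plate-corrected calcium response at least 3 library SD above typical, normal starting fluorescence, not activating the receptor alone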;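 also: compound read alongside a low EC10 to EC30 dose of BAM8-22 agonist; peak minus trough fluorescence over baseline measured at the second addition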
Target sequence (Q96LB2 whole entry, looked up): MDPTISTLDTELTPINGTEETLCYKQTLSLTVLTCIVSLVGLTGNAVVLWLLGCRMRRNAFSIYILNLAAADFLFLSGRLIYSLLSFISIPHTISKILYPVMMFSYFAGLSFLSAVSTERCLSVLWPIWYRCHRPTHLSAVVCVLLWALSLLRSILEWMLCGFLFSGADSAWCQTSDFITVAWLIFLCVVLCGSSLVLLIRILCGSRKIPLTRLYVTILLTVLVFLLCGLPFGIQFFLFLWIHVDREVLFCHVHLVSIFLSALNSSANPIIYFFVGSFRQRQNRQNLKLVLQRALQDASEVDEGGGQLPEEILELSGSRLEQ
MrgX1 antag = antagonists of human MrgX1 receptor, primary screen, HEK293 cells, Fluo-4 calcium flux; hit rate 1.3% among 310,000; BAM8-22 antagonism; stronger effect = lower value; AID 588676, 2011; Mas-related G-protein coupled receptor member X1 (Homo sapiens), Q96LB2; B-score at 10 µM;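 active = calcium-response B-score plate-corrected more than 3 library SD below zero, starting fluorescence within 5 deviations, no agonist response on first addition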;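 also: peak minus trough fluorescence over baseline after final BAM8-22 challenge near maximal dose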
RGS4 act = RGS4 potentiators or activators, primary screen, cell-based, HEK293 M3R inducible RGS4, calcium flux. carbachol calcium flux Fluo4; stronger effect = lower value. B-score at 10 µM. hit rate 0.92% among 310,000. AID 463111, 2010;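 active = B-score of the integrated calcium signal more than 4 SD below the library mean, with starting fluorescence not abnormally high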;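 also: negative B-score means reduced calcium response which marks RGS4 activation or potentiation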
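Test system: HEK293 cells with stable M3R and inducible RGS4; also added: carbachol at ECmax as muscarinic agonist stimulus; schedule: dye loading 30 min 37 °C, buffer rest 30 min RT; technique: kinetic calcium fluorescence imaging with Fluo4-AM dye, 2 µM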
MrgX1 agonist = agonists of human MrgX1 receptor, primary screen, HEK293 cells, Fluo-4 calcium flux | Fluo-4 calcium fluorescence, agonist mode; stronger effect = higher value | AID 588627, 2011 | hit rate 0.44% among 310,000 | B-score at 10 µM | Mas-related G-protein coupled receptor member X1 (Homo sapiens), Q96LB2;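 active = calcium response B-score plate-corrected fluorescence ratio at least 3 library SD, with starting fluorescence B-score inside 5 SD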
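Test system: Stable human MrgX1 HEK293 cell line | Schedule: Overnight plating before 1 h dye loading | Read-out basis: Baseline-normalised fluorescence change ratio, B-scored | Detection: Kinetic calcium dye fluorescence, Fluo-4 NW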
RGS4 act valid = reduced carbachol calcium response, RGS4-induced M3R cells, confirmation, RGS4 activator project, cell-based, HEK293 M3R/RGS4 inducible, calcium flux, duplicate; carbachol calcium flux Fluo4; inhibition, % at 10 µM; hit rate 89% among 1,100; shares compounds with RGS4 act;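 active = inhibition above 3 SD of the buffer control wells, cut at about 41% in these data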;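 also: signal is the integrated peak-minus-minimum Fluo4 fluorescence over baseline ratio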
M3R Ca counter = activity in cells without induced RGS4 expression | shares compounds with RGS4 act | HEK293 M3R non-induced RGS4, Fluo4 calcium flux; after carbachol challenge at its EC90 | inhibition, % at 10 µM | hit rate 82% among 1,100;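 active = inhibition exceeding 3 SD of buffer-only control wells, cut at about 26% in these data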;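 also: percent drop in integrated peak-minus-baseline over baseline Fluo4 ratio after carbachol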
Starred values were filed as active, the others as inactive; i = inactive; x = no result shown. Sampled rows, rich in hits. Any-hit rate of the full collection: about 3.5%.

SMILES	RGS4 block	MrgX1 PAM	MrgX1 antag	RGS4 act	MrgX1 agonist	RGS4 act valid	M3R Ca counter
CCOC(=O)C1(CC2CC2)CCN(Cc2ccc(C(=O)OC)cc2)CC1	i	i	i	-8.7*	i	93*	49*
O=C(O)Cn1cnc2c(oc3ccccc32)c1=O	i	i	i	i	i	x	x
COCCNCC(=O)N1c2ccccc2Sc2ccccc21	i	i	i	-9.5*	i	94*	41*
CCN(CC(=O)Nc1c(F)cccc1F)C(=O)c1cc(-c2cccs2)nn1-c1ccccc1	i	i	i	-9.4*	i	52*	84*
CCN(CC(=O)Nc1ccccc1OC)C(=O)c1cc(-c2ccccc2)nn1-c1ccccc1	i	i	i	-7.8*	i	92*	67*
CCOCCN1CCN(c2c(CC)c(C)nc3cc(-c4cc(OC)cc(OC)c4)nn23)CC1	i	i	i	-7.7*	i	58*	31*
CCOC(=O)CC1CCCCN1Cc1cn(C)nc1-c1ccc2c(c1)OCCO2 (stereo not given)	i	i	i	i	i	x	x
OC(C#CCN1CCCC1)(c1ccccc1)c1cccc(F)c1 (stereo not given)	i	i	i	-8.4*	i	92*	96*
O=C(Nc1ccccc1N1CCCCC1)c1ccc(-c2cccc(Cl)c2)o1	i	i	i	i	i	x	x
O=C(Nc1ccc2c(c1)OCO2)c1cnn2c(C(F)(F)F)cc(-c3ccco3)nc12	x	i	i	x	i	x	x
CC(Cc1ccsc1)NC(=O)CCc1nnc(COc2ccccc2)o1 (stereo not given)	i	i	i	i	i	x	x
COc1ccc(-c2cc(C(=O)N(C)CC(=O)Nc3cccc(F)c3)c3ccccc3n2)cc1	i	i	i	-8.2*	i	70*	28*
COc1ccc(-c2nc(-c3ccc(O)cc3O)cs2)cc1OC	i	x	x	-11*	x	78*	51*
Cc1nc(N2CCN(Cc3ccccc3)CC2)nc2c1C(=O)CC(c1ccco1)C2 (stereo not given)	i	i	i	-8.4*	i	0	0
CCN(CC)C1CCN(C(=O)c2cc(COc3cccc4cccnc34)on2)C1 (stereo not given)	i	x	x	-9.2*	x	90*	75*
Cc1ccc(-n2c(C)cc(/C=c3/sc4nc5ccccc5n4c3=O)c2C)cc1	i	i	i	i	i	x	x
C/C(=N/Nc1ccc([N+](=O)[O-])cc1)c1c[nH]c2ccccc12	i	i	-4.9*	i	i	x	x
Nc1nc(Nc2cccc(F)c2)nc(NCCO)c1[N+](=O)[O-]	i	i	i	i	i	x	x
OCCCNc1cc(-c2ccccc2)nc2cc(-c3ccc(F)cc3)nn12	i	i	i	-8.8*	i	68*	42*
CCOC(=O)C(C(C)=O)c1c(Br)c(O)c(O)c2c(C(=O)c3ccc(C)cc3)coc12 (stereo not given)	i	i	i	-9.2*	i	42*	39*
CNc1cc(CS(=O)c2ccccc2)nc(-c2ccccc2)n1 (stereo not given)	i	i	i	i	i	x	x
COc1ccc(CNC(=O)C(=O)NCCC2CCCCN2S(=O)(=O)c2cccs2)cc1 (stereo not given)	i	i	i	i	i	x	x
CCOc1ccccc1CN1CCCC(C(=O)Nc2cccc(-n3cccn3)c2)C1 (stereo not given)	i	i	i	-7*	i	x	x
CC(C)(C)c1ccc(CN2N=Nc3ccccc3S2(=O)=O)cc1	i	i	i	i	i	x	x
CCCOc1ccc(OCCN2CCCC(C)C2)cc1 (stereo not given)	i	i	i	-9.8*	i	92*	50*
SMILES	RGS4 block	MrgX1 PAM	MrgX1 antag	RGS4 act	MrgX1 agonist	RGS4 act valid	M3R Ca counter
O=C(NCCSCc1ccccc1)c1ccc(C2SCC(=O)N2Cc2ccccc2)cc1 (stereo not given)	i	i	i	-11*	i	88*	42*
CCC(C)Nc1nc(OC(C(F)(F)F)C(F)(F)F)nc(OC(C(F)(F)F)C(F)(F)F)n1 (stereo not given)	i	i	i	-7.9*	i	90*	53*
COc1ccc(Nc2nc(NCC3CCCO3)c3ccccc3n2)c(OC)c1 (stereo not given)	i	i	i	-7.7*	i	38*	84*
Cc1ccc(Sc2c(C#N)c(-c3ccccc3)nn2C)cc1	i	i	i	-8*	i	74*	36*
COc1ccc(/C=C/c2ccc3cccc(O)c3n2)c(OC)c1OC	i	i	i	i	i	x	x
CCOc1cc(N2CCOCC2)c(OCC)cc1NC(=O)c1ccc(OC(C)C)cc1	i	i	i	i	i	x	x
O=C1CCCN1S(=O)(=O)c1ccccc1	i	i	i	-7.9*	i	50*	0
Cc1oc(-c2ccccc2Cl)nc1CN1CCCC1c1ccc(F)cc1 (stereo not given)	i	i	i	i	i	x	x
Nc1cc(-c2ccccc2)nn1Cc1ccccc1	i	i	i	i	i	x	x
Cc1onc(-c2ccccc2)c1C(=O)OCC(=O)Nc1cc(S(=O)(=O)N2CCOCC2)ccc1Cl	i	i	i	i	i	x	x
CCOc1ccc(N2C(=O)C3CCCN3C2=O)cc1 (stereo not given)	i	i	i	i	i	x	x
CCCCOc1ccc(C(=O)OC2CC(C)N(C)CC2C)cc1 (stereo not given)	i	i	i	-9.5*	i	91*	86*
Oc1ccc(C[C@@H]2CNCCN2CCc2cc(C(F)(F)F)cc(C(F)(F)F)c2)cc1	i	i	i	i	i	x	x
COc1ccccc1NC(=O)Nc1nc(CC(=O)N2CCN(c3ccc(F)cc3)CC2)cs1	i	i	i	-8.2*	i	56*	0
CCOc1ccc(-c2c(C(=O)N/N=C/c3ccoc3)nnn2-c2nonc2N)cc1	i	i	i	i	i	x	x
CCOC(=O)c1ccc(NC(=O)NNC(=O)CCc2ccc(OC)cc2)cc1	i	i	i	i	i	x	x
COc1cccc(-c2nn(-c3ccc(C)cc3)cc2C(=O)N2CCc3cc(OC)c(OC)cc3C2)c1	i	i	i	-9.2*	i	45*	0
